Test results reported in the RNAGym collection of RNA variant scans (doi:10.1126/science.aae0568).
This sample holds only a part of the variants without activity.

B1: tRNA (parent)
chain: GUUCCGUUGGCGUAAUGGUAACGCGUCUCCCUCCUAAGGAGAAGACUGCGGGUUCGAGUCCCGUACGGAACG

Variants of: B1
Assay: yeast fitness relative to wild type (ratio to wild type); higher = fitter; tRNA-Arg(CCU), competitive growth, 37 C, YPD
Procedure, shortened: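 For this measurement, the tRNA-Arg(CCU) gene was varied by chemical synthesis at a 3% per-site mutation rate across 69 sites, and each variant was placed at the native genomic locus in Saccharomyces cerevisiae. The pooled strains went through a 24-hour competition in YPD at 37°C in six parallel replicates, with amplicons from start and end populations read by 100-nucleotide paired-end sequencing. Darwinian fitness relative to wild type followed from the change in each genotype's frequency. Genotypes needed ≥ 100 starting reads, and estimates < 0.5 were set to 0.5.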

Variant	yeast fitness
GUUCCGUUGGCGUAAUGGUAACGCGUCUGCCUCCUAAGGAGAAGAGUGCGGGUUCGAGUCCCGUACGGAACG [C29G C46G]	0.687
GUUCCGUCGGCGUAAUGGUAACGCGUCUCCCUCCUCAGGAGAAGACUGCGGGUUCGAGUCCCGUACCGAACG [U8C A36C G67C]	≤ 0.5
GUUCCGUUGGAGUAAUGAUAACGCGUCUCCCUCCUGAGGAGCAGACUGCGGGUUCGAGUCCCGUACGGAACG [C11A G18A A36G A42C]	0.711
GUUCCGUUGGCGUAAUGGUAACGUGUCUCCCUCCAAAGGAGAAGACUGCGGGUUCGAGUCCCGUACGGUACG [C24U U35A A69U]	0.513
GAUCCCCUGGCGUAAUGGUAACGCGUCUCCCUCCUAAGGAGACGAUUGCGGGUUCGAGUCCCCUAUGGAACG [U2A G6C U7C A43C C46U G63C C66U]	≤ 0.5
GUUCCGUUGGCGUAAUGGUAACGCGUCUCCAUCCUAAGGAGAAGACUGCGGGUUCGAGUCCGGUACGCAACG [C31A C62G G68C]	≤ 0.5
GUUUCGUUGGCGUAAUGGUAACGCGUCUCGCUCCUAAGGAGAAGACUGCGGGUUCGAGUCCCGUACGGAACG [C4U C30G]	0.801
GUUCCGUUGGGGUAAUGGUAACGCGUCACCCUCCUAAGGAGAAGACUGCGGGUUCGAGUCCAGUACGGAACG [C11G U28A C62A]	≤ 0.5
GUUCCGUUGGAGUAAUGGUAACGCGUCUCCCUCCUUAGGAGAAGACUGCGGGUUCGAGUCUCGUUCGGAACG [C11A A36U C61U A65U]	≤ 0.5
GUUCCGUUGGCGUAAUGGUGACGCCUCUCCCUCCUAAGGAGAAGACUGAGGGUUCGAGUCCCGUACGGAACG [A20G G25C C49A]	≤ 0.5
GUUUCGUUGGCGUAAUGGUAACGCGUCUCCCUCCUAAGGAGAAGACUGCGGGUUCGAGUACCGUACGGAACG [C4U C60A]	0.532
GUUCCCUUGGCGUAAUAGUAACGCGUCUCCCUCCUAAGGUGAAGACUGCGGGUUCGAGUCCCGUACGGAACG [G6C G17A A40U]	≤ 0.5
GUUCCGUUGGCGUAAUGGUAGCGCGUCUCCCUACUAAGGACAAGACUGCGGGUUCGAGUCCCGUACGGAACG [A21G C33A G41C]	≤ 0.5
GUUCCGUUGGCGUACUGGUAACGCGUCUCCCUCCUAAGGAGAAGACUGCCGGAUCGAGUCCCGUAAGGAACG [A15C G50C U53A C66A]	≤ 0.5
GUUCCGUUGGCGUAAUGGUAACACGUCUCCCUCCUAAGGAGAAGACUGCGGGUUAGAGUCACGUACGGAACG [G23A C55A C61A]	0.568
GUUCCGUUGGCGUAAUGGUAACGCGUCUCCCUCCAAGGGAGAAGACUGCGGGUUCGAGUCCCGUACGGAACG [U35A A37G]	≤ 0.5
GUUCCGUUGGCGAAAUGGUAACGCGUCUCCCUCCUAAGGGGGAGACUGCGGGUUCGAGUCCCGUACGGAACG [U13A A40G A42G]	≤ 0.5
GUUCAGUUGGCGUAAUGGUAACGCGUCUCCCUCCUACGGCGAAGUCUGCGGGUUCGCGUCCCGUACGGAUCG [C5A A37C A40C A45U A57C A70U]	≤ 0.5
GUUCCGUUGGCGUAAUGGUAACGCGUCUCCCUCCUAAGCAGAUGACUGCGGGUUCGAGUCCCGUACGGAUCG [G39C A43U A70U]	0.691

Variant	yeast fitness
GUUCCGUUGGCGUAAUGGUACCGCGUCUCCCUCCUAAGGAGAAGACAGCGGGUUCGAGUUCCGUACCGUACG [A21C U47A C60U G67C A69U]	0.574
GUUCCGUGGCUGUAAUGGUAACGCGUCUCCCUCCUAGGGAGAAGACUGCGGGUUCGAGCCCCGUACGGAACG [U8G G10C C11U A37G U59C]	≤ 0.5
GUUCCGUUGGCGUAAUGGUAACGCGUCUACCUCCUAAGGAGAAGAGUGCGGGUUCGAGUCCCGUACGGAACG [C29A C46G]	0.634
GUUCCGUUGGCGUAAUGAUAACGCGUCCCCCUCCUAAGGAGAAGACUGCUGGUUCGAGUCCCGUACGGAACG [G18A U28C G50U]	≤ 0.5
GUUCCGUUGGCGUAGUGGUAACGCGUCUCCCUCCUAAGGAGAAAACUGCCGGUUCGAGUCCCGUACGGAGCG [A15G G44A G50C A70G]	≤ 0.5
GUUCCGUUGGCGUAAUGGUAACGCGUCUCCCUCCUAAGGAGAAGACUGCGGGUUCGAGCCCAGUACGGAACG [U59C C62A]	0.75
GUUCCGUUGGCGUAAUGGUAACGCGUCUCCCUCCUAAGGAGAAGACUGCGAGUUCGAGUCCCGUAUGGAACG [G51A C66U]	0.82
GUUCCGUUGGCGUAAUGGUAACGCGUCUCCCUCCAAAGGAGAAGACUGCGGGUUCGAGUACCGUACGGAACG [U35A C60A]	0.535
GUUCCGUUGGCGUAAUGGUAACGCAUCUACCUCCUAAGGAGAAGACUGCGGGUUCGCGUCCCGUACGGAGCG [G25A C29A A57C A70G]	≤ 0.5
GUUCCGUUGGCGUAAUGGUAGCGCGUCUGCCUCCUAAGGAGAAGACUGCGGGUUCGAGUCCCGUACGGAACG [A21G C29G]	0.625
GUUCCGUUGGCGUAAUGGUAACGCGUCUCCCUCCUAAGGAGAAGACUGCGGGUUCGAGUGCCGUAGGGUACG [C60G C66G A69U]	≤ 0.5
GUUCCGUUGGCGUAAUGGUAACGCGUCUCCCUCCUAAGGAGAAGACUGCGGGUUGGUGUCCCGUCCGGAACG [C55G A57U A65C]	≤ 0.5
GUUCCGUUGGCGUAAUGGUAAGGCGUCUCCGUCCUAAGGAGAAGACUGCGGGUUCGAGUCCCGUAUGGCACG [C22G C31G C66U A69C]	0.528
GUUCCGAUGGCGUAAUGGUAACGCGUCUUCCUCCUAAGGAGAAGACUGCGGGUUCGAGUCCCGUACGGAACG [U7A C29U]	0.67
GUUACGUUGGCGUAAUGGUAACGCGUCUACCUCAUAAGGAGAAGACUGCGGGUUCGAGUCCUGUACGGAACG [C4A C29A C34A C62U]	≤ 0.5
GUUCCGUUGGCGUAAUGGUAACGAGUUUCCCUCCUAAGGAGAAGACUGCGGGUCCGAGCCCCGUACGUAACG [C24A C27U U54C U59C G68U]	≤ 0.5
GUACCGUUGGCGUAAUGGUAACGCGUCUCCCUCCUAAGGAGAAGACUGCGGGUUCGAGUCCCGCACGCAACG [U3A U64C G68C]	0.586
GUUCCGCUGGCGUAAUGGUAACGCGUCUCCCACCUAAGGAGAAGACUGCGGGAUCGAGUCCCGUACGGAACG [U7C U32A U53A]	0.576
GUUCCGUUGGCGUAAUGGUAACGCGUCUCCCUCGUAAGGAGAAGACUGCGGGUUCGAGACCCGUACGGAACG [C34G U59A]	0.538
